ChEMBL document CHEMBL3758101, “Synthesis and biological evaluation of fluorinated 1,5-diarylpyrrole-3-alkoxyethyl ether derivatives as selective COX-2 inhibitors endowed with anti-inflammatory activity” (Eur J Med Chem, 2016)
Calls of active or inactive are those of the source.

Legend:
[1] = system: Rattus norvegicus; experiment: Antiinflammatory activity in Sprague-Dawley rat model of carrageenan-induced paw edema assessed as volume of paw edema at 20 mg/kg, po administered 2 hrs post carrageenan challenge measured after 60 mins by plethysmometry (reference value: 2.73 +/- 0.07 ml); assay type: functional
[2] = system: Mus musculus; experiment: Antinociceptive activity in po dosed CD1 albino mouse model of acetic acid-induced visceral pain assessed as number of writhes pretreated for 30 to 60 mins before acetic acid challenge measured after 5 mins; assay type: functional, organism-based
[3] = system: Rattus norvegicus; experiment: Antihyperalgesic effect in Sprague-Dawley rat model of monosodium iodoacetate-induced osteoarthritis assessed as withdrawal threshold at 3 mg/kg, ip administered 14 days post MIA challenge measured after 90 mins by paw pressure test (reference value: 37.8 +/- 3.1 g); assay type: functional
Method in brief: (§1)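 Male Sprague–Dawley rats (200–250 g). MIA (2 mg/25 µL) was injected into the left tibiotarsal joint on day 0 under 2% isoflurane; controls received 25 µL saline. On day 14 compound or vehicle was given at time 0. Paw pressure threshold (g) was read with an analgesimeter using a blunt conical probe on the dorsal paw at 30, 60, 90 and 120 min. Mean ± s.e.m., 6 rats.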

[4] = system: Rattus norvegicus; experiment: Antihyperalgesic effect in Sprague-Dawley rat model of monosodium iodoacetate-induced osteoarthritis assessed as withdrawal threshold at 20 mg/kg, ip administered 14 days post MIA challenge measured after 120 mins by paw pressure test (reference value: 39.2 +/- 4 g); assay type: functional; method in brief: as §1
[5] = system: HaCaT; experiment: Antiproliferative activity against human HaCaT cells at 10 uM after 24 hrs by BrdU incorporation assay; assay type: functional, cell-based
Method in brief: (§2)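 HaCaT human keratinocytes were grown in high-glucose DMEM with 10% FBS and 2 mM L-glutamine at 37 °C and 5% CO2 to 80% confluency. Cells were treated 24 h with compound at 1, 10 or 50 µM (final DMSO ≤0.1%). Proliferation was read by BrdU incorporation as % of DMSO control; three experiments.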

[6] = system: HaCaT; experiment: Antiproliferative activity against human HaCaT cells at 50 uM after 24 hrs by BrdU incorporation assay; assay type: functional, cell-based; method in brief: as §2
[7] = target: T1, Prostaglandin G/H synthase 1 (Mus musculus, UniProt P22437); experiment: Inhibition of COX-1 in mouse J774 cells assessed as reduction in PGE2 level using arachidonic acid as substrate preincubated for 15 mins followed by incubation with arachidonic acid for 30 mins by radio immunoassay; assay type: cell-based
T1 sequence (P22437 whole entry): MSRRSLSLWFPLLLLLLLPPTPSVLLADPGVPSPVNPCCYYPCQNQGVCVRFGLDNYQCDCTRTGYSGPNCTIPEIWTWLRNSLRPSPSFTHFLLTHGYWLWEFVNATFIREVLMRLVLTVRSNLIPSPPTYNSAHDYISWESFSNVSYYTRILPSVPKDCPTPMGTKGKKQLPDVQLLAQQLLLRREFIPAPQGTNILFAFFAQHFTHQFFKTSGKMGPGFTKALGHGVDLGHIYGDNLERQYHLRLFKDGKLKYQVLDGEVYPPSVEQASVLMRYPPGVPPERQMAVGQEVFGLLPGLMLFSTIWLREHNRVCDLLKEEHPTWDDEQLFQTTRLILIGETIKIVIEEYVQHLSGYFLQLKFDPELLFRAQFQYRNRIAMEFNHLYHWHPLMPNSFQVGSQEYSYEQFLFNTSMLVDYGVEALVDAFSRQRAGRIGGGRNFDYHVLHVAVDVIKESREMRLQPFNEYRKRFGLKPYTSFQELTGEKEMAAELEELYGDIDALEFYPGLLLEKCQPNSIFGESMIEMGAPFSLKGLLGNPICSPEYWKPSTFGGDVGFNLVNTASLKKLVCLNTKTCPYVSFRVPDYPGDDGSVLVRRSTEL
Method in brief: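 Murine J774 macrophages (2.5 × 10^5 cells/mL) were adhered 2 h at 37 °C and given fresh medium. Cells were pretreated with compound at 100 µM for 15 min, then incubated 30 min at 37 °C with 15 µM arachidonic acid. Supernatant PGE2 was measured by RIA as % inhibition versus control; triplicate wells, three experiments, IC50 from a sigmoidal variable-slope fit.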

[8] = system: Rattus norvegicus; experiment: Antiinflammatory activity in Sprague-Dawley rat model of carrageenan-induced paw edema assessed as volume of paw edema at 3 mg/kg, po administered 2 hrs post carrageenan challenge measured after 60 mins by plethysmometry (reference value: 2.73 +/- 0.07 ml); assay type: functional
[9] = system: Rattus norvegicus; experiment: Antiinflammatory activity in Sprague-Dawley rat model of carrageenan-induced […] at 10 mg/kg, po administered 2 hrs post carrageenan challenge measured after 30 mins by […] (reference value: 34.1 +/- 2.3 ml); assay type: functional
[10] = system: Rattus norvegicus; experiment: Antiinflammatory activity in Sprague-Dawley rat model of carrageenan-induced […] at 10 mg/kg, po administered 2 hrs post carrageenan challenge measured after 60 mins by […] (reference value: 35.4 +/- 3.6 ml); assay type: functional
[11] = system: Rattus norvegicus; experiment: Antiinflammatory activity in Sprague-Dawley rat model of carrageenan-induced […] at 10 mg/kg, po administered 2 hrs post carrageenan challenge measured after 120 mins by […] (reference value: 34.5 +/- 4.4 ml); assay type: functional
[12] = system: Rattus norvegicus; experiment: Antiinflammatory activity in Sprague-Dawley rat model of carrageenan-induced paw edema assessed as paw volume at 20 mg/kg, po administered 2 hrs post carrageenan challenge measured after 30 mins by plethysmometry (reference value: 34.1 +/- 2.3 ml); assay type: functional
[13] = system: Rattus norvegicus; experiment: Antihyperalgesic activity in Sprague-Dawley rat model of carrageenan-induced inflammatory pain assessed as paw pressure threshold at 3 mg/kg, po administered 2 hrs post carrageenan challenge measured after 30 mins by paw pressure test (reference value: 34.1 +/- 2.3 g)
[14] = system: Rattus norvegicus; experiment: Antihyperalgesic activity in Sprague-Dawley rat model of carrageenan-induced inflammatory pain assessed as paw pressure threshold at 20 mg/kg, po administered 2 hrs post carrageenan challenge measured after 90 mins by paw pressure test (reference value: 37.2 +/- 3.4 g)

With `Cc1c(CCOCCCF)cc(-c2ccc(S(C)(=O)=O)cc2)n1-c1ccc(F)cc1` the Activity [1] was 2.06 mL, the Activity [2] was “Dose-dependent effect” and the Activity [3] was 42.4 g. For the same compound, the Activity [4] was 37.1 g, the Activity [5] was “Active” and the Activity [6] was “Active”. It also gave an IC50 [7] greater than 100 µM, an Activity [8] of 2.38 mL and an Activity [9] of 51.7 g. The Activity [10] was 53.5 g, the Activity [11] was 38.1 g and the Activity [12] was 53.9 g. For the same compound, the Activity [13] was 45.2 g and the Activity [14] was 44.9 g.
